A selection: hits, their analogues and other compounds. The true share with any hit is near 2.4%.
Yeast lifespan up: compounds extending yeast replicative lifespan, primary screen, S. cerevisiae, OD615 | 130,000 compounds, 0.68% hits | AID 775, 2007 | S. cerevisiae growth with nicotinamide; deaD strain in restrictive glucose medium | inhibition of the nicotinamide effect, % at 10 µM;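 active means inhibition above a set limit, placed 3 SD over the median of all compounds, cut at about 26% in these data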;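 further: 0% = nicotinamide-treated wells and 100% = cells grown without nicotinamide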
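Measured by: optical density (absorbance) at 615 nm; System: modified budding yeast, DeaD strain; Medium: restrictive CSMM-D dextrose medium; Timing: 4 h preincubation then 48 h treatment at 30 °C.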
Rad51 HR inh: human RAD51 strand exchange inhibitors, primary screen, biochemical, fluorescence; DNA repair protein RAD51 homolog 1 (Homo sapiens), Q06609; hRad51 DNA strand exchange, fluorescence dequenching; inhibition, % at 10 µM; 200,000 compounds, 0.085% hits; AID 1385, 2008;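 active means inhibition above 40% at the single screening dose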;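 further: 0% = DMSO control wells and 100% = blanks with heterologous ssDNA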
Target sequence (Q06609 whole entry, looked up): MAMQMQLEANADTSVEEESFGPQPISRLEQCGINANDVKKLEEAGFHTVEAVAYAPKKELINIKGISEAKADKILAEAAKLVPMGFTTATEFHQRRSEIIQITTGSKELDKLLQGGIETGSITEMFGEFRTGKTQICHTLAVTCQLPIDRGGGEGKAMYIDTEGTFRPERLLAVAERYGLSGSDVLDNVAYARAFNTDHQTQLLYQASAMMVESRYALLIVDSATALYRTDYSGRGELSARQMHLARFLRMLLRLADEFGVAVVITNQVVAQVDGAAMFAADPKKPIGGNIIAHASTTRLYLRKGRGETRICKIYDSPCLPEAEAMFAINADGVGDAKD
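Material: human Rad51–ssDNA filaments; Probe or stimulus: labelled 47-mer dsDNA for strand exchange; Doses: single 10 µM dose; Incubation: 37 °C 15-min filament assembly, 30-min compound preincubation, 15-min exchange; Technique: FRET fluorescence dequenching, excitation 485 nm, emission 520 nm; Measure: Fluorescence-based percent inhibition, control- and blank-normalised; Benchmarks: plate control and blank wells.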
Yeast growth inh: growth inhibitors of yeast BB579 in restrictive medium, primary screen, yeast lifespan-shortening project, S. cerevisiae | OD615, 48 h | inhibition, % at 10 µM | 140,000 compounds, 0.51% hits | AID 804, 2007;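 active means inhibition above a set limit, 3 SD over the mean compound inhibition, cut at about 44% in these data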
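Detection: OD615 turbidity measurement; Material: Saccharomyces cerevisiae DeaD strain BB579, replicative lifespan model yeast; Timing: 48 h exposure, 30 °C; Doses: single 10 µM dose; Medium: CSMM-D restrictive synthetic medium containing dextrose (glucose); Controls: amphotericin B at 10 µg/mL as positive control.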
Arbovirus anti: antivirals against arbovirus infection, primary screen, cell-based, full library, 10K replicate subset | arbovirus infection cell-based antiviral screen | inhibition, % at 10 µM | 200,000 compounds, 0.37% hits | AID 1251, 2008; in the data active means inhibition above about 30%
HMGR II inh: inhibitors of E. faecalis class II HMGR, primary screen, biochemical, Enterococcus faecalis | HMG-CoA reductase (Enterococcus faecalis, mvaE) | purified E. faecalis HMGR, NADPH absorbance 340 nm kinetic | inhibition, % at 10 µM | 190,000 compounds, 0.41% hits;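 active means inhibition above a set limit, the median over all tested compounds plus 3 SD, cut at about 9.5% in these data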;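 further: enzyme runs in reverse so mevalonate oxidation gives rising NADPH absorbance; 0% = complete reaction with DMSO and 100% = background rate lacking mevalonate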
Measles CPE: compounds protecting cells from measles virus cytopathic effect, primary screen, measles RdRp inhibitor project, single point, MLSMR library, absorbance; Measles virus-infected cells, CPE protection; protection (pct of control), % at 4 µM; 140,000 compounds, 1.5% hits; AID 841, 2007; in the data active means protection mostly above about 24%, no sharp cut-off; inactive means mostly below about 26%
* = called active by the depositor; nt = no result shown.

SMILES | Yeast lifespan up | Rad51 HR inh | Yeast growth inh | Arbovirus anti | HMGR II inh | Measles CPE
Cc1cc2ncn(C(=O)c3cc(-c4ccccc4)nc4ccccc34)c2cc1C | -0.4 | 1.2 | -18.3 | -10.1 | -7.7 | 29.2*
CCn1cc(-c2csc(N)n2)c(C)n1 | nt | -7.5 | nt | 4.4 | -0.7 | nt
CSc1nc(-c2ccc(Cl)cc2)nn1C(=O)c1ccco1 | -15.0 | -5.0 | -23.9 | -1.5 | -6.0 | 51.6*
Cc1ccc(/C=C/c2nc3ccccc3c(=O)n2CCc2ccccc2)cc1 | 1.5 | -6.9 | -37.5 | -4.6 | -1.8 | 61.5*
CCSc1nnc(NC(=O)CSc2nnc(Cc3cccn3C)n2-c2ccc(F)cc2)s1 | -4.0 | nt | -7.2 | 33.2* | -6.6 | 14.4
CCOC(=O)NC(NCCc1ccccc1)(C(F)(F)F)C(F)(F)F | -4.1 | 1.2 | -5.7 | -2.6 | 1.9 | 1.3
CC(c1ccon1)N(C)C(=O)CCc1nnc(C2(c3ccc(Cl)cc3)CCC2)o1 (configuration not stated) | nt | -36.2 | nt | 3.6 | -4.1 | nt
Cc1ccc(NCC(=O)Nc2cccc(S(=O)(=O)N(C)C)c2)c(Cl)c1 | -1.1 | -6.8 | -1.1 | 17.1 | -5.7 | 3.3
COCCCNC(=S)NC(=O)c1ccc(C)cc1 | -5.1 | 3.5 | -16.0 | 7.2 | 2.2 | 8.8
Nc1c(O)cccc1C(=O)O | nt | 3.0 | nt | nt | nt | nt
CC1=C(C)CC(C(=O)c2ccccc2)C(C(=O)O)C1 (configuration not stated) | 4.3 | 2.6 | 1.6 | -2.4 | -8.6 | 47.7*
CCCC(=O)C1C(=O)CC(CC(C)SCC)CC1=O (configuration not stated) | 96.8* | 8.2 | -35.7 | -2.8 | -3.5 | 3.0
CCC(=O)Nc1ccc2c(c1)nc(CN1CCCCC1)n2C | nt | -3.2 | nt | -4.8 | 15.1* | nt
COc1ccccc1C(=O)NNC(=S)Nc1ccccc1 | nt | -0.4 | nt | 3.0 | -2.3 | nt
CCOC(=O)/C(=N\Nc1cccc(C(F)(F)F)c1)N1CCOCC1 | nt | -10.7 | nt | -23.3 | -1.7 | nt
O=Cc1cn(-c2ccccc2)nc1-c1cc2cc(O)ccc2oc1=O | -7.8 | -12.5 | -7.7 | 33.2* | -1.5 | 2.8
COc1cc(N=c2ssnc2Cl)c(OC)cc1Cl | -1.9 | -2.4 | 7.8 | -16.1 | -1.7 | 8.5
COc1ccc(CNS(=O)(=O)c2cccc(S(=O)(=O)N3CCOCC3)c2)cc1 | -7.5 | 2.6 | -39.6 | 3.0 | 0.0 | 21.1
CCCn1c(=O)[nH]c(=O)c2c1nc(-c1ccccc1)n2CCN1CCOCC1 | 57.1* | -9.1 | 1.6 | 5.3 | 4.1 | 9.4
O=C(CCNC(=O)c1ccc(Cl)cc1)Nc1c(F)c(F)cc(F)c1F | -3.1 | -29.1 | -25.6 | 9.2 | -9.7 | 4.1
COC1=C(N)C(=O)c2nc(-c3nc(C(=O)O)c(C)c(-c4ccc(OC)c(OC)c4O)c3N)ccc2C1=O | -7.2 | -1.3 | 97.1* | -43.2 | -2.9 | 5.4
CCC(=O)Nc1cc(C(=O)OCC(=O)c2ccccc2)ccc1C | 0.3 | -27.6 | -15.0 | -0.6 | -1.1 | 3.2
Cc1cccn2c(=O)c3cc(C(=O)N4COCC4(C)C)sc3nc12 | nt | 2.6 | nt | 12.1 | 1.7 | nt
Cc1ccc(CNC(=O)CSCc2ccccc2)cc1 | nt | 4.1 | nt | 1.9 | -2.3 | nt
NC(=O)COc1ncnc2scc(-c3ccc(F)cc3)c12 | nt | -10.8 | nt | -3.0 | -7.5 | nt
SMILES | Yeast lifespan up | Rad51 HR inh | Yeast growth inh | Arbovirus anti | HMGR II inh | Measles CPE
CCc1nc2c(cnn2-c2ccc(Cl)cc2)c(=O)n1-c1ccc(OC)cc1 | -4.9 | 2.7 | -25.7 | -0.3 | 2.8 | 55.6*
O=C1CC(c2ccc(Br)cc2)NC(c2ccc(Br)cc2)C1c1ccccc1 (configuration not stated) | -0.4 | nt | 5.0 | 45.2* | -2.8 | 53.0*
COc1ccc(NS(=O)(=O)c2ccc(O)c(C(=O)OCC(=O)Nc3ccc4c(c3)OCCO4)c2)cc1 | 6.6 | 9.6 | -46.5 | 8.0 | -0.5 | 5.6
O=C(c1ccco1)N1N=C(c2ccc(Br)cc2)CC1(O)C(F)(F)F (configuration not stated) | nt | -6.0 | nt | 5.9 | -0.5 | nt
O=S(=O)(Nc1ccc(O)c(CN2CCCCC2)c1)c1ccccc1 | -6.6 | 56.6* | -31.1 | 16.6 | -10.6 | 12.5
C=CCN(C(=O)c1cccc(N2C(=O)C3CC=CC(C)C3C2=O)c1)c1ccccc1 (configuration not stated) | nt | -0.2 | nt | 30.2* | -0.4 | nt
CC(=O)Nc1ccc(C(=O)Nc2nc(-c3ccccn3)cs2)cc1 | nt | -11.2 | nt | 34.5* | -1.4 | nt
Cn1c(SCC(=O)N2CCCc3ccccc32)nnc1-c1c[nH]c2ccccc12 | 43.1* | -0.7 | -44.6 | 7.1 | -4.0 | 2.1
O=C(Nc1ccc(N2CCN(C(=O)c3cccs3)CC2)c(Cl)c1)c1cccnc1 | nt | 6.0 | nt | -21.1 | 11.0* | nt
CC1=C(C(=O)OCc2ccccc2)C(/C=C/c2ccccc2)NC(=S)N1 (configuration not stated) | -0.7 | 3.8 | -24.7 | -32.5 | 10.0* | 2.8
O=C(CCn1cnnn1)Nc1ccccc1 | nt | nt | nt | 3.5 | -8.2 | nt
Cc1onc(-c2ccccc2)c1C(=O)NCC(O)c1ccccc1 (configuration not stated) | nt | 7.5 | nt | nt | nt | nt
CC(C)C(=O)N=C1SC2CS(=O)(=O)CC2N1Cc1ccccc1 (configuration not stated) | -7.3 | -5.2 | -23.8 | 5.4 | 0.2 | 2.9
Cc1nnc(SCC(=O)NCc2ccccc2)[nH]c1=O | 5.3 | -7.4 | -32.2 | 2.7 | -0.9 | 55.1*
O=C(CN1CCc2ccccc21)NN1CC(=O)N(c2ccc(Cl)cc2)CC1=O | nt | -5.7 | nt | nt | nt | nt
CNC(=S)SCCOc1ccccc1C | -8.6 | -13.4 | -25.5 | -3.4 | -6.9 | 5.0
CSc1nsc(SCC(=O)Nc2ccc(Br)cn2)n1 | -14.3 | -4.0 | -37.9 | 18.4 | -3.1 | 26.9
Cc1cc(C)c2c(N=NN3CCCCC3)[nH]nc2n1 | -7.9 | -1.1 | 85.3* | -7.1 | 1.4 | 26.0
O=C(Nc1ccccc1NC(=O)NC1CCCCC1)NC1CCCCC1 | -4.7 | -173.6 | -26.5 | -42.2 | 0.4 | 1.2
Cc1ccc(C2=NN3C(C(=O)c4ccccc4)Oc4ccccc4C3C2)cc1 (configuration not stated) | -13.1 | -9.9 | -33.3 | -30.3 | 3.1 | 4.9
COc1ccccc1-c1cc(SC)c(C#N)c(=O)o1 | 26.5* | 2.3 | -26.1 | -6.7 | 0.4 | 18.6
Cn1cc(CN2CCN(c3ccccc3)CC2)c2ccccc21 | -7.7 | 5.4 | -5.2 | 35.8* | -9.7 | 4.2
O=C1CC(c2cccc(Cl)c2)CC(O)=C1C=NC1CCCC1 (configuration not stated) | -2.1 | -23.6 | -53.3 | -3.9 | 1.4 | 8.8
COc1ccccc1OCCn1c(CO)nc2ccccc21 | 1.6 | -4.2 | -51.6 | 4.9 | -0.1 | 14.8
CN(CC(=O)OCC(N)=O)S(=O)(=O)c1ccc(Cl)cc1 | nt | -1.4 | nt | 7.4 | -3.5 | nt
